The Ki is the equilibrium dissociation constant of an inhibitor or competing ligand from its target.

Molecules are shown by their SMILES. The source made the active and inactive calls. No cut-off for these calls is given here.

Data set [1] concerns Vero. Description: Cytotoxicity against african green monkey Vero cells by MTT assay at 400 ug/ml after 72 hrs. Type of data set: cell-based. As to conditions: chlorocebus sabaeus. In outline:
(§1)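 Vero cells in DMEM with 10% fetal calf serum plus penicillin/streptomycin; seeded 6 × 10^3 cells/mL, exposed to compounds (range 5–400 µg/mL) 72 h at 37 °C, 5% CO2; MTT 7.5 mg/mL added 4 h, formazan dissolved in 10% SDS/0.01 M HCl, OD 550/570 nm; duplicate, untreated cells as control.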
(In general: Tetrazolium dyes change colour on reduction, which living cells bring about.)

The target in data set [2] is T1, Thymidylate kinase (Mycobacterium tuberculosis, UniProt P9WKE1).
T1 sequence (P9WKE1 whole entry): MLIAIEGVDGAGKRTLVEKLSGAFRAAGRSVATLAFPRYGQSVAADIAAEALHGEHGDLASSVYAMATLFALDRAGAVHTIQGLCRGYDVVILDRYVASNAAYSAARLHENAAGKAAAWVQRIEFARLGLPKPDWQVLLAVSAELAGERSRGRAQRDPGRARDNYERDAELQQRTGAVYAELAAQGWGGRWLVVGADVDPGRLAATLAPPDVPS
Description: Inhibition of Mycobacterium tuberculosis recombinant TMPK.

For data set [3], the target named is T2, Thymidylate kinase (Mycobacterium tuberculosis) (UniProt P9WKE1).
T2 sequence (whole entry): T1 sequence (P9WKE1 whole entry)
As to the kind of experiment: Inhibition of Mycobacterium tuberculosis recombinant TMPK upto 0.2 mM.

For data set [4], the target named is T3, Thymidylate kinase (Homo sapiens, UniProt P23919).
T3 sequence (P23919 whole entry): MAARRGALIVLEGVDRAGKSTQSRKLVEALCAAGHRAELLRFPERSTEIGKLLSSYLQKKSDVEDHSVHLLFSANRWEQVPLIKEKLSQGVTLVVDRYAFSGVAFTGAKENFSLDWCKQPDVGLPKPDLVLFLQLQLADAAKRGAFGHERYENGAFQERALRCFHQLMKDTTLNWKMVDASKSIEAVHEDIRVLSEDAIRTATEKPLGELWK
As to the kind of experiment: Inhibition of human TMPK.

The nature of data set [5]: Selectivity index, ratio of Ki for human TMPK to Ki for Mycobacterium tuberculosis recombinant TMPK. In outline:
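Selectivity index computed as Ki human TMPK divided by Ki M. tuberculosis TMPK, each Ki from recombinant enzyme assays with ATP and dTMP, mean of three assays.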

The target in data set [6] is T4, Thymidylate kinase (Homo sapiens) (UniProt P23919).
T4 sequence (whole entry): T3 sequence (P23919 whole entry)
As to the kind of experiment: Inhibition of human TMPK upto 2 mM.

Data set [7] has as its target T2, Thymidylate kinase (Mycobacterium tuberculosis). As to the kind of experiment: Inhibition of Mycobacterium tuberculosis recombinant TMPK upto 2 mM.
Data set [8] relates to Vero. Description: Cytotoxicity against african green monkey Vero cells by MTT assay at 100 ug/ml after 72 hrs. The class given is cell-based. As to conditions: chlorocebus sabaeus. In outline:
as §1

For the compound `Cc1cn(Cc2ccc(CCCC(N)=O)cc2)c(=O)[nH]c1=O`, the Activity result in the data set with Vero [1] was “Non-toxic”. Also, the Ki on Thymidylate kinase [2] turned out to be 112 µM.

In the case of `Cc1cn(Cc2ccc(CCC(N)=O)cc2)c(=O)[nH]c1=O`, the Activity result in the data set on Vero [1] was “Non-toxic”. The Ki at Thymidylate kinase [2] turned out to be 89 µM.

As to `CCCCc1ccc(Cn2cc(Cl)c(=O)[nH]c2=O)cc1`, in data set [3], the outcome was inactive. For the same compound, the Activity entry in the data set on Vero [1] is “Non-toxic”.

As to `Cc1cn(Cc2ccc(CCCCC(=O)O)cc2)c(=O)[nH]c1=O`, the Activity entry with Vero [1] was “Non-toxic”. At Thymidylate kinase [2], the Ki came to 58 µM.

For `Cc1cn(Cc2ccc(CCCCCC(N)=O)cc2)c(=O)[nH]c1=O`, the Activity result with Vero [1] was “Non-toxic”. On Thymidylate kinase [2], the Ki turned out to be 26.5 µM.

`Cc1cn([C@H]2C[C@H](O)[C@@H](CO)O2)c(=O)[nH]c1=O` [DOXRIBTIMINE]: the Activity result with Vero [1] is given as “Non-toxic”.

Consider `O=C(O)CCCCCc1ccc(Cn2cc(Cl)c(=O)[nH]c2=O)cc1`, for which the Activity result in the data set on Vero [1] was “Non-toxic”. In addition, at Thymidylate kinase [2], the Ki came out at 23 µM.

On to `O=c1[nH]c(=O)n([C@H]2C[C@H](O)[C@@H](CO)O2)cc1Cl` [CHLORODEOXYURIDINE], for which the Ki at Thymidylate kinase [2] was 10 µM.

Take `O=C(O)CCCCc1ccc(Cn2cc(Cl)c(=O)[nH]c2=O)cc1`: the values for the Ki on Thymidylate kinase [4] and at Thymidylate kinase [2] were 122 µM and 16 µM, respectively. The Activity entry in the data set on Vero [1] was “Non-toxic”. Moreover, the Ratio Ki in data set [5] was found to be 7.6.

As to `NC(=O)CCCc1ccc(Cn2cc(Br)c(=O)[nH]c2=O)cc1`, in the data set with Vero [1], the Activity entry is “Non-toxic”. Also, at Thymidylate kinase [2], the Ki was 39 µM. In addition, in data set [6], the result was inactive.

On to `NC(=O)CCCCCc1ccc(Cn2cc(Br)c(=O)[nH]c2=O)cc1`, for which, in the data set on Vero [1], the Activity result is on record as “Non-toxic”. The inhibition constant (Ki) at Thymidylate kinase [2] amounted to 19.5 µM.

As to `Cc1cn(Cc2ccc(Br)cc2)c(=O)[nH]c1=O`, in the data set on Vero [1], the Activity result is recorded as “Non-toxic”.

Take `CCCCc1ccc(Cn2cc(Br)c(=O)[nH]c2=O)cc1`: the outcome in data set [3] was inactive. The Activity entry with Vero [1] is given as “Non-toxic”.

For the compound `Cc1cn(Cc2ccc(CCC(=O)O)cc2)c(=O)[nH]c1=O`, in the data set on Vero [1], the Activity result is “Non-toxic”. The inhibition constant Ki on Thymidylate kinase [2] worked out at 55 µM.

Turning to `Cc1cn(Cc2ccc(/C=C/CC(=O)O)cc2)c(=O)[nH]c1=O`, the Activity entry with Vero [1] is “Non-toxic”. Further, the Ki at Thymidylate kinase [2] came to 39 µM.

`Cc1cn(Cc2ccc(CCCCC(N)=O)cc2)c(=O)[nH]c1=O`: in the data set with Vero [1], the Activity result is on record as “Non-toxic”. Moreover, the Ki at Thymidylate kinase [2] is 55 µM.

As for `O=c1[nH]c(=O)n([C@H]2C[C@H](O)[C@@H](CO)O2)cc1Br` [BROXURIDINE], the Ki turned out to be 214 µM at Thymidylate kinase [4] and 5 µM on Thymidylate kinase [2]. Also, the Activity result in the data set on Vero [1] was “Non-toxic”. In addition, the Ratio Ki in data set [5] was 43.

With `Cc1cn(Cc2ccc(/C=C/C(=O)O)cc2)c(=O)[nH]c1=O`, in data set [7], the outcome was inactive. Moreover, the Activity entry in the data set with Vero [1] is listed as “Non-toxic”.

Regarding `NC(=O)CCCCc1ccc(Cn2cc(Br)c(=O)[nH]c2=O)cc1`, the Activity result with Vero [1] is “Non-toxic”. Moreover, on Thymidylate kinase [2], the Ki was determined as 35 µM.

For `Cc1cn(Cc2ccc(/C=C/C(N)=O)cc2)c(=O)[nH]c1=O`, the Activity entry in the data set with Vero [1] is reported as “Non-toxic”. Moreover, the Ki on Thymidylate kinase [2] was 195 µM.

`O=C(O)CCCc1ccc(Cn2cc(Cl)c(=O)[nH]c2=O)cc1` yielded a Ki at Thymidylate kinase [4] of 790 µM. Besides, the Activity entry with Vero [1] is given as “Non-toxic”. Moreover, in data set [5], the Ratio Ki stood at 120.

Consider `COC(=O)CCCc1ccc(Cn2cc(Br)c(=O)[nH]c2=O)cc1`, for which the Activity entry with Vero [1] is recorded as “Non-toxic”. Also, on Thymidylate kinase [2], the Ki is 52 µM.

Turning to `O=C(O)CCCc1ccc(Cn2cc(Br)c(=O)[nH]c2=O)cc1`, the Ki worked out at 293 µM at Thymidylate kinase [4] and 10 µM at Thymidylate kinase [2]. This compound also showed an Activity in the data set with Vero [8] of 14%. The Ratio Ki in data set [5] is 29.

As to `Cc1cn(Cc2ccc(CCCCO)cc2)c(=O)[nH]c1=O`, the Activity result in the data set on Vero [1] was “Non-toxic”. In addition, on Thymidylate kinase [2], the Ki is 51 µM.

In the case of `O=C(O)CCCCc1ccc(Cn2cc(Br)c(=O)[nH]c2=O)cc1`, the Activity result with Vero [1] was “Non-toxic”. On Thymidylate kinase [2], the inhibitory constant (Ki) was found to be 38 µM.

Take `Cc1cn([C@@H]2O[C@H](CO)[C@@H](O)[C@H]2O)c(=O)n(Cc2ccccc2)c1=O`: the Ki at Thymidylate kinase [2] was 75 µM.

Turning to `COC(=O)CCCc1ccc(Cn2cc(Cl)c(=O)[nH]c2=O)cc1`, in the data set on Vero [1], the Activity entry is “Non-toxic”. Besides, the inhibition constant (Ki) at Thymidylate kinase [2] came to 59 µM.

Turning to `O=C(O)CCCc1ccc(Cn2ccc(=O)[nH]c2=O)cc1`, the Activity entry in the data set on Vero [1] was “Non-toxic”. The inhibitory constant (Ki) at Thymidylate kinase [2] was 202 µM.

For `Cc1cn(Cc2ccc(C#CCCO)cc2)c(=O)[nH]c1=O`, in the data set with Vero [1], the Activity result is “Non-toxic”. In addition, on Thymidylate kinase [2], the inhibitory constant (Ki) came to 70 µM.

Regarding `O=C(O)CCCCCc1ccc(Cn2cc(Br)c(=O)[nH]c2=O)cc1`, the Ki at Thymidylate kinase [4] was determined as 92 µM; on Thymidylate kinase [2], 34 µM. Further, the Activity result with Vero [1] was “Non-toxic”. Besides, the Ratio Ki in data set [5] was determined as 3.

Regarding `Cc1cn(Cc2ccc(CCCCCC(=O)O)cc2)c(=O)[nH]c1=O`, in the data set on Vero [1], the Activity entry is “Non-toxic”. In addition, at Thymidylate kinase [2], the inhibition constant Ki turned out to be 47 µM.

Take `Cc1cn(Cc2ccc(CCCC(=O)O)cc2)c(=O)[nH]c1=O`: the results for the Ki at Thymidylate kinase [4] and on Thymidylate kinase [2] were 252 µM and 13 µM, respectively. The Ratio Ki in data set [5] amounted to 19.

For the compound `NC(=O)CCCc1ccc(Cn2ccc(=O)[nH]c2=O)cc1`, the outcome in data set [7] was inactive. For the same compound, in the data set with Vero [1], the Activity result was “Non-toxic”.

For `Cc1cn(Cc2ccc(C#CCCCC(=O)O)cc2)c(=O)[nH]c1=O`, the Activity entry in the data set with Vero [1] is on record as “Non-toxic”. Further, the Ki on Thymidylate kinase [2] was found to be 96 µM.

In the case of `NC(=O)CCCCCc1ccc(Cn2cc(Cl)c(=O)[nH]c2=O)cc1`, in the data set on Vero [1], the Activity result is listed as “Non-toxic”. In addition, the Ki on Thymidylate kinase [2] was found to be 26 µM.

Turning to `NC(=O)CCCc1ccc(Cn2cc(Cl)c(=O)[nH]c2=O)cc1`, at Thymidylate kinase [2], the inhibition constant Ki came to 39 µM. In the data set with Vero [8], this compound showed an Activity of 10%. For the same compound, the outcome in data set [6] was inactive.

On to `CCCCCCc1ccc(Cn2cc(Cl)c(=O)[nH]c2=O)cc1`, for which the result in data set [3] was inactive. Further, the Activity result in the data set on Vero [1] is on record as “Non-toxic”.

Consider `CCCCCCc1ccc(Cn2cc(Br)c(=O)[nH]c2=O)cc1`, for which the result in data set [3] was inactive. In addition, in the data set with Vero [1], the Activity entry was “Non-toxic”.

The values above are taken from ChEMBL document CHEMBL1150358, “Substituted benzyl-pyrimidines targeting thymidine monophosphate kinase of Mycobacterium tuberculosis: synthesis and in vitro anti-mycobacterial activity” (Bioorg Med Chem, 2008).
